Test results as given in ChEMBL document CHEMBL3808289, “Discovery of a Selective Series of Inhibitors of Plasmodium falciparum HDACs” (ACS Med Chem Lett, 2016).
Active and inactive are the calls of the source. The calls are words filed in the database; no cut-off is given here.

Test system: not listed separately
Test: Clearance in NMRI mouse plasma
Assay type: ADME, organism-based
Details: not given

Compound	clearance [L/h/kg]
CNC(=O)CCCCC[C@H](NC(=O)C12CCN(CC1)CC2)c1ncc(-c2ccc3ccccc3c2)[nH]1	3.6

Test system: HDAC1
Test: Selectivity index, ratio of IC50 for HDAC1 in human HeLa cells to EC50 for Plasmodium falciparum 3D7 infected human erythrocytes
Assay type: toxicity, cell-based
Details: read-out: Ratio IC50/EC50

Compound	selectivity ratio
CNC(=O)CCCCC[C@H](NC(=O)c1cncs1)c1ncc(-c2ccc3cccnc3c2)[nH]1	> 6.6
CNC(=O)CCCCC[C@H](NC(=O)Cn1ccnn1)c1ncc(-c2cc3ccccc3nc2OC)[nH]1	3.8
CNC(=O)CCCCC[C@H](NC(=O)c1cncs1)c1ncc(-c2ccc(-c3cscn3)cc2)[nH]1	14
CNC(=O)CCCCC[C@H](NC(=O)c1cncs1)c1ncc(-c2ccc3ccncc3c2)[nH]1	18
CNC(=O)CCCCC[C@H](NC(=O)c1cncs1)c1ncc(-c2ccc3cc(OC)ncc3c2)[nH]1	14
CNC(=O)CCCCC[C@H](NC(=O)c1cncs1)c1ncc(-c2ccc3ccccc3c2)[nH]1	5.7
CNC(=O)CCCCC[C@H](NC(=O)c1cncs1)c1ncc(-c2ccc3ccccc3c2C)[nH]1	> 1
CNC(=O)CCCCC[C@H](NC(=O)c1cncs1)c1ncc(-c2ccc3ccnc(OC)c3c2)[nH]1	4.1
CNC(=O)CCCCC[C@H](NC(=O)C12CCN(CC1)CC2)c1ncc(-c2cc3ccccc3nc2OC)[nH]1	4.7
CNC(=O)CCCCC[C@H](NC(=O)c1cncs1)c1ncc(-c2cc3ccccc3[nH]c2=O)[nH]1	> 54
CNC(=O)CCCCC[C@H](NC(=O)C12CCN(CC1)CC2)c1ncc(-c2ccc3ccccc3c2)[nH]1	12
CCC(=O)CCCCC[C@H](NC(=O)C12CCN(CC1)CC2)c1ncc(-c2ccc3ccccc3c2)[nH]1	2.5
CNC(=O)CCCCC[C@H](NC(=O)c1cncs1)c1ncc(-c2ccc(-c3ccccc3)cc2)[nH]1	> 3.3
CNC(=O)CCCCC[C@H](NC(=O)c1cncs1)c1ncc(-c2ccc3[nH]ncc3c2)[nH]1	12
CNC(=O)CCCCC[C@H](NC(=O)c1cncs1)c1ncc(-c2ccc3[nH]ccc3c2)[nH]1	19
CNC(=O)CCCCC[C@H](NC(=O)c1cncs1)c1ncc(-c2ccc3[nH]nnc3c2)[nH]1	> 2.5
CNC(=O)CCCCC[C@H](NC(=O)c1cncs1)c1ncc(-c2ccc(-n3cccn3)cc2)[nH]1	23
CNC(=O)CCCCC[C@H](NC(=O)c1cncs1)c1ncc(-c2cccc3cccnc23)[nH]1	> 3
CNC(=O)CCCCC[C@H](NC(=O)c1cncs1)c1ncc(-c2ccc3cc(C(F)(F)F)ncc3c2)[nH]1	20
CNC(=O)CCCCC[C@H](NC(=O)c1cncs1)c1ncc(-c2ccc3[nH]cnc3c2)[nH]1	> 2.1

Test system: not listed separately
Test: Oral bioavailability in NMRI mouse at 10 mg/kg
Assay type: ADME, organism-based
Details: in vivo

Compound	bioavailability [%]
CNC(=O)CCCCC[C@H](NC(=O)Cn1ccnn1)c1ncc(-c2cc3ccccc3nc2OC)[nH]1	20
CNC(=O)CCCCC[C@H](NC(=O)c1cncs1)c1ncc(-c2cc3ccccc3nc2OC)[nH]1	10

Target: Histone deacetylase 1 (Homo sapiens, UniProt Q13547)
Test: Inhibition of recombinant human His-tagged HDAC1 expressed in insect cells preincubated for 10 mins followed by addition of FLUOR DE LYS as fluorescent substrate measured after 1 hr by spectrophotometry
Details: not given

Chain of Histone deacetylase 1 (Q13547 whole entry): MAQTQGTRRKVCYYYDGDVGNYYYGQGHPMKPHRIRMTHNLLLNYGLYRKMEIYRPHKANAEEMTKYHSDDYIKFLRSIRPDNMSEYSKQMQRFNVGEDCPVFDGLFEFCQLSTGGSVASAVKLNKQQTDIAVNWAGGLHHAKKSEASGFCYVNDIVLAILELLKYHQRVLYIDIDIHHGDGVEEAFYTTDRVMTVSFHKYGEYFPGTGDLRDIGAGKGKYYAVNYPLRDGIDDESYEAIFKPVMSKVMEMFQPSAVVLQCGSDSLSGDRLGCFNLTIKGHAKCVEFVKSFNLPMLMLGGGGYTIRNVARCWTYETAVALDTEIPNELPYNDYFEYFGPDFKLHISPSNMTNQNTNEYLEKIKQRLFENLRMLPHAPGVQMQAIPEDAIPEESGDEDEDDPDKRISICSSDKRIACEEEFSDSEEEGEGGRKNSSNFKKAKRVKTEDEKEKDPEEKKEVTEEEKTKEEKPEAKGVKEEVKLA

Compound	IC50 [µM]
CNC(=O)CCCCC[C@H](NC(=O)c1cncs1)c1ncc(-c2ccc3cccnc3c2)[nH]1	> 5
CNC(=O)CCCCC[C@H](NC(=O)Cn1ccnn1)c1ncc(-c2cc3ccccc3nc2OC)[nH]1	1.76
CNC(=O)CCCCC[C@H](NC(=O)c1cncs1)c1ncc(-c2ccc(-c3cscn3)cc2)[nH]1	2.16
CNC(=O)CCCCC[C@H](NC(=O)c1cncs1)c1ncc(-c2ccc3ccncc3c2)[nH]1	0.6
CNC(=O)CCCCC[C@H](NC(=O)c1cncs1)c1ncc(-c2ccc3cc(OC)ncc3c2)[nH]1	0.39
CNC(=O)CCCCC[C@H](NC(=O)c1cncs1)c1ncc(-c2ccc3ccccc3c2)[nH]1	0.32
CNC(=O)CCCCC[C@H](NC(=O)c1cncs1)c1ncc(-c2ccc3ccccc3c2C)[nH]1	23.9
CNC(=O)CCCCC[C@H](NC(=O)c1cncs1)c1ncc(-c2ccc3ccnc(OC)c3c2)[nH]1	2.62
CNC(=O)CCCCC[C@H](NC(=O)C12CCN(CC1)CC2)c1ncc(-c2cc3ccccc3nc2OC)[nH]1	0.25
CNC(=O)CCCCC[C@H](NC(=O)c1cncs1)c1ncc(-c2cc3ccccc3[nH]c2=O)[nH]1	> 2.5
CNC(=O)CCCCC[C@H](NC(=O)C12CCN(CC1)CC2)c1ncc(-c2ccc3ccccc3c2)[nH]1	0.34
CCC(=O)CCCCC[C@H](NC(=O)C12CCN(CC1)CC2)c1ncc(-c2ccc3ccccc3c2)[nH]1	0.0014
CNC(=O)CCCCC[C@H](NC(=O)c1cncs1)c1ncc(-c2ccc(-c3ccccc3)cc2)[nH]1	> 5
CNC(=O)CCCCC[C@H](NC(=O)c1cncs1)c1ncc(-c2ccc3[nH]ncc3c2)[nH]1	2.12
CNC(=O)CCCCC[C@H](NC(=O)c1cncs1)c1ncc(-c2ccc3[nH]ccc3c2)[nH]1	1.28
CNC(=O)CCCCC[C@H](NC(=O)c1cncs1)c1ncc(-c2ccc3[nH]nnc3c2)[nH]1	> 5
CNC(=O)CCCCC[C@H](NC(=O)c1cncs1)c1ncc(-c2ccc(-n3cccn3)cc2)[nH]1	2.49
CNC(=O)CCCCC[C@H](NC(=O)c1cncs1)c1ncc(-c2cccc3cccnc23)[nH]1	> 2.5
CNC(=O)CCCCC[C@H](NC(=O)c1cncs1)c1ncc(-c2ccc3cc(C(F)(F)F)ncc3c2)[nH]1	0.29
CNC(=O)CCCCC[C@H](NC(=O)c1cncs1)c1ncc(-c2ccc3[nH]cnc3c2)[nH]1	> 2.5

Test system: Plasmodium falciparum 3D7
Test: Inhibition of recombinant Plasmodium falciparum 3D7 Flag-tagged HDAC1 Y301H mutant assessed as loss of enzyme activity
Details: not given
Method in brief: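 The Y301H mutant is a putative catalytic-site mutant of PfHDAC1. It was expressed as a Flag-fusion in insect or mammalian cells and purified on anti-Flag affinity gel. Deacetylase activity was measured in vitro with fluorogenic substrates, alongside wild-type PfHDAC1.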

Compound	inhibition
CCC(=O)CCCCC[C@H](NC(=O)C1CN(C)C1)c1ncc(-c2cc3ccccc3nc2OC)[nH]1	inactive

Test system: Plasmodium falciparum
Test: Antimalarial activity against Plasmodium falciparum 3D7 infected human erythrocytes assessed as parasite growth inhibition after 72 hrs by spectrophotometry
Assay type: functional, organism-based
Details: 3D7, 72 h
Method in brief: (§1)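 Cell-based read-outs (parasite growth in erythrocytes; class I HDAC activity in HeLa) were run with multiple repetitions of each assay to limit variability.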

Compound	EC50 [µM]
CNC(=O)CCCCC[C@H](NC(=O)c1cncs1)c1ncc(-c2ccc3cccnc3c2)[nH]1	3.81
CNC(=O)CCCCC[C@H](NC(=O)Cn1ccnn1)c1ncc(-c2cc3ccccc3nc2OC)[nH]1	1.76
CNC(=O)CCCCC[C@H](NC(=O)c1cncs1)c1ncc(-c2ccc(-c3cscn3)cc2)[nH]1	0.57
CNC(=O)CCCCC[C@H](NC(=O)c1cncs1)c1ncc(-c2ccc3ccncc3c2)[nH]1	0.27
CNC(=O)CCCCC[C@H](NC(=O)c1cncs1)c1ncc(-c2ccc3cc(OC)ncc3c2)[nH]1	0.1
CNC(=O)CCCCC[C@H](NC(=O)c1cncs1)c1ncc(-c2ccc3ccccc3c2)[nH]1	0.3
CNC(=O)CCCCC[C@H](NC(=O)c1cncs1)c1ncc(-c2ccc3ccccc3c2C)[nH]1	23.7
CNC(=O)CCCCC[C@H](NC(=O)c1cncs1)c1ncc(-c2ccc3ccnc(OC)c3c2)[nH]1	4.86
CNC(=O)CCCCC[C@H](NC(=O)C12CCN(CC1)CC2)c1ncc(-c2cc3ccccc3nc2OC)[nH]1	0.52
CNC(=O)CCCCC[C@H](NC(=O)c1cncs1)c1ncc(-c2cc3ccccc3nc2OC)[nH]1	0.57
CNC(=O)CCCCC[C@H](NC(=O)c1cncs1)c1ncc(-c2cc3ccccc3[nH]c2=O)[nH]1	0.5
CNC(=O)CCCCC[C@H](NC(=O)C12CCN(CC1)CC2)c1ncc(-c2ccc3ccccc3c2)[nH]1	0.31
CCC(=O)CCCCC[C@H](NC(=O)C12CCN(CC1)CC2)c1ncc(-c2ccc3ccccc3c2)[nH]1	0.038
CNC(=O)CCCCC[C@H](NC(=O)c1cncs1)c1ncc(-c2ccc(-c3ccccc3)cc2)[nH]1	7.57
CNC(=O)CCCCC[C@H](NC(=O)c1cncs1)c1ncc(-c2ccc3[nH]ncc3c2)[nH]1	0.63
CNC(=O)CCCCC[C@H](NC(=O)c1cncs1)c1ncc(-c2ccc3[nH]ccc3c2)[nH]1	0.33
CNC(=O)CCCCC[C@H](NC(=O)c1cncs1)c1ncc(-c2ccc3[nH]nnc3c2)[nH]1	10.1
CNC(=O)CCCCC[C@H](NC(=O)c1cncs1)c1ncc(-c2ccc(-n3cccn3)cc2)[nH]1	0.9
CNC(=O)CCCCC[C@H](NC(=O)c1cncs1)c1ncc(-c2cccc3cccnc23)[nH]1	8.28
CNC(=O)CCCCC[C@H](NC(=O)c1cncs1)c1ncc(-c2ccc3cc(C(F)(F)F)ncc3c2)[nH]1	0.1
CNC(=O)CCCCC[C@H](NC(=O)c1cncs1)c1ncc(-c2ccc3[nH]cnc3c2)[nH]1	12

Test system: not listed separately
Test: Clearance in NMRI mouse plasma 2 mg/kg, iv by LC-MS/MS analysis
Assay type: ADME, organism-based
Details: not given

Compound	clearance [L/h/kg]
CNC(=O)CCCCC[C@H](NC(=O)C12CCN(CC1)CC2)c1ncc(-c2cc3ccccc3nc2OC)[nH]1	0.6

Test system: not listed separately
Test: Inhibition of class 1 histone deacetylase in human HeLa cells using FLUOR DE LYS as fluorescent substrate after 4 hrs by spectrophotometry
Assay type: cell-based
Details: not given
Method in brief: as §1

Compound	IC50 [µM]
CNC(=O)CCCCC[C@H](NC(=O)c1cncs1)c1ncc(-c2ccc3cccnc3c2)[nH]1	> 25
CNC(=O)CCCCC[C@H](NC(=O)Cn1ccnn1)c1ncc(-c2cc3ccccc3nc2OC)[nH]1	6.65
CNC(=O)CCCCC[C@H](NC(=O)c1cncs1)c1ncc(-c2ccc(-c3cscn3)cc2)[nH]1	8.13
CNC(=O)CCCCC[C@H](NC(=O)c1cncs1)c1ncc(-c2ccc3ccncc3c2)[nH]1	4.75
CNC(=O)CCCCC[C@H](NC(=O)c1cncs1)c1ncc(-c2ccc3cc(OC)ncc3c2)[nH]1	1.37
CNC(=O)CCCCC[C@H](NC(=O)c1cncs1)c1ncc(-c2ccc3ccccc3c2)[nH]1	1.7
CNC(=O)CCCCC[C@H](NC(=O)c1cncs1)c1ncc(-c2ccc3ccccc3c2C)[nH]1	> 25
CNC(=O)CCCCC[C@H](NC(=O)c1cncs1)c1ncc(-c2ccc3ccnc(OC)c3c2)[nH]1	20.1
CNC(=O)CCCCC[C@H](NC(=O)C12CCN(CC1)CC2)c1ncc(-c2cc3ccccc3nc2OC)[nH]1	2.45
CNC(=O)CCCCC[C@H](NC(=O)c1cncs1)c1ncc(-c2cc3ccccc3nc2OC)[nH]1	0.89
CNC(=O)CCCCC[C@H](NC(=O)c1cncs1)c1ncc(-c2cc3ccccc3[nH]c2=O)[nH]1	> 25
CNC(=O)CCCCC[C@H](NC(=O)C12CCN(CC1)CC2)c1ncc(-c2ccc3ccccc3c2)[nH]1	3.77
CCC(=O)CCCCC[C@H](NC(=O)C12CCN(CC1)CC2)c1ncc(-c2ccc3ccccc3c2)[nH]1	0.094
CNC(=O)CCCCC[C@H](NC(=O)c1cncs1)c1ncc(-c2ccc(-c3ccccc3)cc2)[nH]1	> 25
CNC(=O)CCCCC[C@H](NC(=O)c1cncs1)c1ncc(-c2ccc3[nH]ncc3c2)[nH]1	7.63
CNC(=O)CCCCC[C@H](NC(=O)c1cncs1)c1ncc(-c2ccc3[nH]ccc3c2)[nH]1	6.33
CNC(=O)CCCCC[C@H](NC(=O)c1cncs1)c1ncc(-c2ccc3[nH]nnc3c2)[nH]1	> 25
CNC(=O)CCCCC[C@H](NC(=O)c1cncs1)c1ncc(-c2ccc(-n3cccn3)cc2)[nH]1	20.5
CNC(=O)CCCCC[C@H](NC(=O)c1cncs1)c1ncc(-c2cccc3cccnc23)[nH]1	> 25
CNC(=O)CCCCC[C@H](NC(=O)c1cncs1)c1ncc(-c2ccc3cc(C(F)(F)F)ncc3c2)[nH]1	2.04
CNC(=O)CCCCC[C@H](NC(=O)c1cncs1)c1ncc(-c2ccc3[nH]cnc3c2)[nH]1	> 25

Test system: Plasma
Test: Drug uptake in NMRI mouse plasma at 10 mg/kg, po
Assay type: ADME, organism-based
Details: in vivo

Compound	Drug uptake
CNC(=O)CCCCC[C@H](NC(=O)C12CCN(CC1)CC2)c1ncc(-c2cc3ccccc3nc2OC)[nH]1	Not Active
CNC(=O)CCCCC[C@H](NC(=O)C12CCN(CC1)CC2)c1ncc(-c2ccc3ccccc3c2)[nH]1	Not Active
